Bioassay records (PubChem BioAssay)
SENP8 block-1 – inhibitors of human SENP8 protease; inhibition, % at 10 µM; Q96LD8; purified SENP8, Z-RLRGG-aminoluciferin cleavage, luminescence; AID 2540; hit rate 1.2% among 330,000; in the data active means inhibition above about 50%
SENP8 block-2 – blocks human SENP8 cleavage of Nedd8 substrate; recombinant SENP8, Nedd8 substrate fluorescence; hit rate 0.64% among 360,000; inhibition, % at 20 µM; in the data active means inhibition mostly above about 40%, no sharp cut-off; inactive means mostly below about 27%
Apaf1 inhib – inhibitors of human Apaf-1 apoptosome; hit rate 0.71% among 330,000; reconstituted apoptosome caspase-3 activity, DEVD-Rh110 fluorescence; inhibition, % at 20 µM; O14727; AID 489030; active means inhibition of at least 40% at 20 µM;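 further: plate controls were DMSO wells for no effect and DEVD-CHO caspase inhibitor wells for full effect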
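System: reconstituted apoptosome with Apaf-1, cytochrome c, caspase-9, procaspase-3, dATP; Signal: Rh110 fluorescence intensity; Schedule: 30 min compound preincubation, 50 min activation, room temperature; Reagent: cytochrome c trigger plus (Z-DEVD)2-Rh110 caspase-3 substrate.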
SENP6 block – SENP6 protease inhibition. inhibition, % at 10 µM. hit rate 1.8% among 330,000. Q9GZR1. Recombinant SENP6 catalytic domain, aminoluciferin luminescence;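 active means inhibition above about 50% at the single tested dose, limit read from the data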;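 further: plate controls were DMSO wells with enzyme for no effect and DMSO wells lacking enzyme for full effect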
UBC13 polyUb – human UBC13 polyubiquitination inhibition | P61088 | UBC13 polyubiquitin chain formation, TR-FRET | inhibition, % at 20 µM | hit rate 0.47% among 330,000 | AID 485273; in the data active means inhibition above about 45%, passing the limit was not always enough
Target sequence (P61088 whole entry, looked up): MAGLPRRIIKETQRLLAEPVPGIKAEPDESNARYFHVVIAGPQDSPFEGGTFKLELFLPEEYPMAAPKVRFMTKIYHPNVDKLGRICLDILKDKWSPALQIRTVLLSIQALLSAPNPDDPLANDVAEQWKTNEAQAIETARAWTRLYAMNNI
SENP7 block – blocks the human protease SENP7 | recombinant SENP7, Z-RLRGG-aminoluciferin luminescence, 40 min | inhibition, % at 5 µM | hit rate 1.5% among 330,000 | AID 434973;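 active means inhibition above about 50% at the single test dose, limit read from the data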;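 further: plate controls were DMSO with enzyme for no effect and no enzyme buffer wells for full effect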
SENP8 confirm – confirmation of human SENP8 protease inhibitors. shares compounds with SENP7 block. Recombinant SENP8, Z-RLRGG-aminoluciferin luminescence, 60 min. inhibition, % at 12.5 µM. hit rate 40% among 6,200. AID 488912;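 active means mean inhibition across replicates above about 50%, limit read from the data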
SENP6 confirm – human SENP6 inhibition, confirmed; recombinant SENP6, Z-RLRGG-aminoluciferin luminescence; shares compounds with SENP7 block; inhibition, % at 12.5 µM; hit rate 58% among 6,200; AID 488915
SENP7 confirm – confirmation of human SENP7 protease inhibitors. inhibition, % at 12.5 µM. AID 488917. recombinant SENP7, Z-RLRGG-aminoluciferin luminescence, 40 min. shares compounds with SENP7 block. hit rate 69% among 6,200
Casp3 select – selectivity test for SENP inhibitors: human caspase-3 inhibition | shares compounds with SENP7 block | purified caspase-3, Z-DEVD-aminoluciferin luminescence, 60 min | inhibition, % at 12.5 µM | hit rate 60% among 6,200 | AID 488918;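 active means mean inhibition above about 50%, limit read from the data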;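 further: plate controls were enzyme with DMSO for no effect and wells without caspase-3 for full effect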
Target sequence (P42574 28-227 limits assumed): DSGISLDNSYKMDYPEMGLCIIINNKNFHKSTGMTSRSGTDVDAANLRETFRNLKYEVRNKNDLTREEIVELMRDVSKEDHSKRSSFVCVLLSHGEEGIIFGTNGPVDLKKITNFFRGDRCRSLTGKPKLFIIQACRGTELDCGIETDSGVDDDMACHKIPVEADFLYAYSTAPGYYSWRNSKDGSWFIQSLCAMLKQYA
SENP luc ctr – counter-screen for SENP inhibitors: luminescence interference. inhibition, % at 12.5 µM. shares compounds with SENP7 block. AID 488919. hit rate 39% among 6,200. Pre-incubated SENP8/Z-RLRGG-aminoluciferin, luciferase luminescence interference;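 active means mean inhibition above about 50% when retested at one dose, limit read from the data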;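 further: plate controls were DMSO wells with completed reaction for no effect and substrate without enzyme for full effect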
Apaf-1 inh conf2 – confirmation of Apaf-1 inhibitors | shares compounds with Apaf1 inhib | reconstituted apoptosome, caspase-3 DEVD-Rh110 fluorescence | inhibition, % at 20 µM | hit rate 25% among 1,800 | AID 504614;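 active means mean inhibition of at least 40% at 20 µM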;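 further: plate controls were DMSO wells for no effect and DEVD-CHO caspase inhibitor control wells for full effect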
Rh110 interf inh – counter-screen for Apaf-1 inhibitors: fluorescence interference; shares compounds with Apaf1 inhib; 1,800 tested, under 10 active; Rh110 fluorescence interference, quenched caspase reaction; AID 504615; activation (fluorescence interference), % at 20 µM;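 active means signal rise of 40% or more at 20 µM, treated as a fluorescence artifact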
Fluor interf inh – counter-screen for Apaf-1 inhibitors: fluorescence interference, dose response | shares compounds with Apaf1 inhib | fluorescence interference counterscreen, Apaf-1 assay format | IC50, µM | 460 tested, under 10 active | AID 588538; call rule not given here
The depositor's hits bear a star; i = inactive; nt = not tested or not shown. A selection: hits, their analogues and other compounds. The true share with any hit is near 3.1%.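 How the source made its calls, unless noted: active means mean inhibition above about 50% in the one-dose retest (limit read from the data); inactive means the rest.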

SMILES	SENP8 block-1	SENP8 block-2	Apaf1 inhib	SENP6 block	UBC13 polyUb	SENP7 block	SENP8 confirm	SENP6 confirm	SENP7 confirm	Casp3 select	SENP luc ctr	Apaf-1 inh conf2	Rh110 interf inh	others
COCCNC(=O)c1c(N)n(CCCn2ccnc2)c2nc3ccccc3nc12	28	-318	94*	89*	-14	67*	4	9	10	4	-2	27	11
O=C(OCc1nnc(-c2ccccc2)o1)c1ccc([N+](=O)[O-])s1	71*	31	47*	68*	-4	31	72*	83*	40	10	-2	21	-2
COc1ccccc1Nc1cc2cc(Br)ccc2c(=O)[nH]1	97*	-179	97*	98*	-137	96*	86*	97*	94*	86*	14	98*	16	Fluor interf inh=>100
CCOc1ccc(/C=C/[N+](=O)[O-])c2ccccc12	44	18	80*	67*	-44	27	14	7	13	8	4	24	2
CCCN(CC1CC1)c1nc(N)c2c(N)nc(OC)cc2c1C#N	80*	-499	93*	82*	-3	4	7	12	2	-5	-16	6	1
Cc1ccc(C(=O)c2c(C)oc3c2C(=O)C(=O)c2ccccc2-3)cc1	29	106*	88*	19	-144	51*	22	57*	17	-2	1	73*	5	Fluor interf inh=>100
Cc1ccc(NC(=O)Nc2nnc(-c3ccccc3)o2)cc1	0	6	4	-7	-14	6	nt	nt	nt	nt	nt	nt	nt
CCOC(=O)c1ccc(N/C=C/C(=O)c2ccc(OC)cc2)cc1	0	-284	-5	-3	-6	5	nt	nt	nt	nt	nt	nt	nt
CSc1nnc(Cc2cc(=O)[nH]c(=O)[nH]2)n1-c1cc(C)ccc1C	5	16	-9	15	7	7	nt	nt	nt	nt	nt	nt	nt
CC(C)(C)c1ccc2c(c1)OC(C(=O)N/N=C\c1ccncc1)CO2 (stereo not drawn)	-6	-1	9	-14	-2	-1	nt	nt	nt	nt	nt	nt	nt
COc1ccc2nc(C)cc(SCC(=O)N/N=C/c3ccccc3)c2c1	1	-12	-1	0	30	4	nt	nt	nt	nt	nt	nt	nt
CCCc1nc2cc(C)c(Br)c(C)n2c1Cc1ccsc1	nt	-2	nt	nt	nt	nt	nt	nt	nt	nt	nt	nt	nt
COc1ccc(C(=O)c2c(C(F)(F)F)oc3c2C(=O)c2ccccc2C3=O)cc1	47	81*	79*	70*	-46	27	27	70*	15	72*	-6	84*	14	Fluor interf inh=>100
O=C(NCc1cccnc1)c1cc(C2CCCCN2C(=O)c2ccc(Cl)cc2)on1 (stereo not drawn)	nt	18	nt	nt	nt	nt	nt	nt	nt	nt	nt	nt	nt
CCc1nc2ccc(C(=O)NCCc3ccccn3)cn2c1N(CCC(C)C)CCN(C)C	nt	-13	nt	nt	nt	nt	nt	nt	nt	nt	nt	nt	nt
CCc1ccc(CNc2ccc(O)cc2)cc1	77*	70*	96*	81*	-28	24	14	12	-1	6	5	41*	-1	Fluor interf inh=>100
